Measured values taken from the RNAGym collection of RNA variant scans (doi:10.1126/science.aae0568).
Fewer inactive variants are shown than the library holds.

B1: tRNA (parent)
chain: GUUCCGUUGGCGUAAUGGUAACGCGUCUCCCUCCUAAGGAGAAGACUGCGGGUUCGAGUCCCGUACGGAACG

Variants of: B1
Experiment: yeast fitness relative to wild type (ratio to wild type); higher = fitter; tRNA-Arg(CCU), competitive growth, 37 C, YPD
Method in brief: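 Changes in genotype frequencies gave Darwinian fitness relative to wild type. Frequencies were read by 100-nucleotide paired-end sequencing of gene amplicons before and after pooled Saccharomyces cerevisiae strains, carrying tRNA-Arg(CCU) gene variants at the native locus, were competed in YPD at 37°C for 24 hours in six replicates. A genotype was kept only with ≥ 100 starting reads, and estimates < 0.5 were set to 0.5.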

| Variant | yeast fitness |
| --- | --- |
| U13C A14C C60U C62U U64A | ≤ 0.5 |
| U13A G18C A36G G41C A65C | 0.544 |
| U13C A14U A36U G38A A43U G67A | ≤ 0.5 |
| U13C A15G C22G | 0.571 |
| U13C A14U C46U G48A C55U G68U | ≤ 0.5 |
| U13A G39A A45G U54A | ≤ 0.5 |
| U13A U19A C34U A42C A43U | ≤ 0.5 |
| U13A C49A G63A | ≤ 0.5 |
| U13A G18C A36G G41C | 0.706 |
| U13A U28C A45U | 0.702 |
| U13C A20G U54C | ≤ 0.5 |
| U13A G23C | 0.57 |
| U13A G23A | 0.659 |
| U13A C46A A69C | 0.722 |
| U13A C55U A70C | 0.571 |
| U13A U28C C55A | 0.595 |
| U13A A21U C22G C31A | 0.701 |
| U13A A69G | 1.07 |
| U13A A40U G52U C55G | ≤ 0.5 |
| U13A G18C C27U A40G G41A A45U | ≤ 0.5 |
| U13A G41A G48A U53C | ≤ 0.5 |
| U13A U32C | 0.875 |
| U13A U32A | 0.69 |
| U13A C29G A42C C62G | ≤ 0.5 |

| Variant | yeast fitness |
| --- | --- |
| U13A C46A G48C | 1.08 |
| U13A C29A C31G | 0.524 |
| U13A G39C | 0.779 |
| U13A G23A U35G U59C | 0.528 |
| U13A U54C C55U C62U G68C | 0.686 |
| U13C A14C U64C A65C | ≤ 0.5 |
| U13A U28C G58C A69U | 0.7 |
| U13A A37C G41A U47A U59C | ≤ 0.5 |
| U13A C27U C62U | 0.786 |
| U13A A42G U47A | 0.542 |
| U13A G38C | 0.619 |
| U13A C61U A70U | 0.708 |
| U13A C61U A70G | 0.633 |
| U13A A45C | 0.902 |
| U13A A42C G68C | 0.529 |
| U13A A21C G44A | ≤ 0.5 |
| U13A G23C C24G A70G | ≤ 0.5 |
| U13C A15U U16A U19A | ≤ 0.5 |
| U13C A20G C49U C66U A70C | ≤ 0.5 |
| U13A A37U G68A | 0.637 |
| U13A C27G A40G G41C | 0.741 |
| U13C A42U U54C | 0.592 |
| U13A C22G U32C A42C G48C C55G | ≤ 0.5 |
| U13C A43G | 0.984 |

| Variant | yeast fitness |
| --- | --- |
| U13A U26G C29U | ≤ 0.5 |
| U13A G23C C27G | 0.504 |
| U13C A42G G56U | ≤ 0.5 |
| U13A C62A | 0.668 |
| U13A C62G | 0.78 |
| U13A C30G C61U G68A | ≤ 0.5 |
| U13A A21U C22G U32C A42C G48C C55G | ≤ 0.5 |
| U13A U32C A69U | 0.995 |
| U13A U59A U64A A70C | 0.511 |
| U13A C30U U47A U59A C60U C62G C66U | 0.55 |
| U13A A21G G63A | 0.652 |
| U13A C22G C29G A40U U54C C61G | ≤ 0.5 |
| U13C A14U G41C G48C | ≤ 0.5 |
| U13A C30A | 1.11 |
| U13A C22U C46U | 1.06 |
| U13C A20C A43G | 0.684 |
| U13A C22G C31G C61A G67A | ≤ 0.5 |
| U13A C60U A69U | 0.62 |
| U13C A37G G58A | 0.647 |
| U13A U32G A45G A70G | ≤ 0.5 |
| U13A C30G U54C | ≤ 0.5 |
| U13A G25C C27A C30G A40C C60U C66G | ≤ 0.5 |
| U13A A21C U54G | 0.557 |
| U13A A37G G41C | ≤ 0.5 |

| Variant | yeast fitness |
| --- | --- |
| U13A U64C | 0.922 |
| U13A U64A | 0.832 |
| U13A G58C | 0.853 |
| U13A G18C C27U U54C A57U | 0.561 |
| U13A A65G | 1.04 |
| U13A A65C | 0.79 |
| U13A A40G A57U G68A | 0.524 |
| U13A C33U A45C C46G A69U | 0.579 |
| U13A G18C U26A | ≤ 0.5 |
| U13C A21G C31G | 0.754 |
| U13A C31G C34A | 0.624 |
| U13A C24G G25A G39C A40C G51C | 0.745 |
| U13A C27G U32C A45G U64A | ≤ 0.5 |
| U13A C27U G56A | 0.97 |
| U13A A37U G41C U59C | ≤ 0.5 |
| U13A C22G G25C C27U C30G C55A A69U | 0.572 |
| U13A C30U G38C C49A | ≤ 0.5 |
| U13C A14U G41C | 0.603 |
| U13A G48C | 1.1 |
| U13C A15U U16A U19A C34U G67A G68C | ≤ 0.5 |
| U13C A45G | 0.916 |
| U13C A40U A69U | 0.793 |
| U13A G18C A36G G41C U47A | ≤ 0.5 |
| U13A C24U C30A C60U | ≤ 0.5 |

| Variant | yeast fitness |
| --- | --- |
| U13A A40C A70U | ≤ 0.5 |
| U13A A37U G67C | 0.645 |
| U13A C46G U53C C62U A69C | ≤ 0.5 |
| U13A A45G G50C C60A A69C | 0.821 |
| U13A G23C C61A C62A | 0.726 |
| U13A G23C C24G G50A | ≤ 0.5 |
| U13C A36U G51C | ≤ 0.5 |
| U13A U32C A40C G67A | ≤ 0.5 |
| U13A C22G C24A G39C A43C G44C U47C C61U | ≤ 0.5 |
| U13A G67U | 0.727 |
| U13A G67A | 0.9 |
| U13A C30U C33A U35C | 0.558 |
| U13A G25C A45G A57G | ≤ 0.5 |
| U13A U28A U47G C62U A65U | ≤ 0.5 |
| U13A C30U C34U A42G G63A | ≤ 0.5 |
| U13A C61U A65G | 0.71 |
| U13A A70U | 1.04 |
| U13A A70C | 1.03 |
| U13A A70G | 0.937 |
| U13C A14G C31U | 0.824 |
| U13A U28C A69C | 0.76 |
| U13A A45C G48A | 1.26 |
| U13A C22A A65G | 1.06 |
| U13A C55U G58A U59C C62U | ≤ 0.5 |

| Variant | yeast fitness |
| --- | --- |
| U13C A45U A57G | ≤ 0.5 |
| U13A C34G U54A | 0.609 |
| U13C A65U | 1.02 |
| U13C A65C | 0.873 |
| U13A A40U | 0.99 |
| U13A G23C A70C | 0.667 |
| U13A C61A C62U C66U | ≤ 0.5 |
| U13A A57C C66G | ≤ 0.5 |
| U13C A20G C46U U47A A70U | ≤ 0.5 |
| U13A C46A | 0.979 |
| U13A U32C A65G | 0.705 |
| U13C A14G G56C | ≤ 0.5 |
| U13A G58C C60U C66G | 0.574 |
| U13A U19G C49U | 0.625 |
| U13A U16A C49A C61U C62G | ≤ 0.5 |
| U13A G41A A42C G50C A70G | ≤ 0.5 |
| U13A U16A U54A | 0.505 |
| U13A G41C A42G G67A | ≤ 0.5 |
| U13C A36C | 0.643 |
| U13C A36G | 1.01 |
| U13A U54C C62U G68C | ≤ 0.5 |
| U13A U16A C61U G63C | ≤ 0.5 |
| U13A G25A | 1.01 |
| U13A C27G A42U A57C | ≤ 0.5 |

| Variant | yeast fitness |
| --- | --- |
| U13C A37C | 0.713 |
| U13C A37G | 0.694 |
| U13C A43U A69C | 0.766 |
| U13A U53C U59A U64A A70C | ≤ 0.5 |
| U13A C60U | 0.699 |
| U13A U32C U54G C62U | ≤ 0.5 |
| U13A G41A A45C | 0.552 |
| U13A G51C | 0.58 |
| U13C A40C C66A | 0.567 |
| U13A C30A A69C | 0.656 |
| U13C A36C C61A | 0.651 |
| U13A C30G C31U C33G | ≤ 0.5 |
| U13C A45C G50U A57G | ≤ 0.5 |
| U13A A21C G52A | ≤ 0.5 |
| U13C A20G C46U | 0.66 |
| U13C A57C | 0.67 |
| U13A A43G U53G | ≤ 0.5 |
| U13C A40U | 1.03 |
| U13C A36G A40C | 0.61 |
| U13A U47A | 0.872 |
| U13A U47C | 0.774 |
| U13C A40U A57G | 0.688 |
| U13A U54A | 0.622 |
